Only some compounds are listed: those with a hit (about 1.2% of all), similar ones and a draw of the others.
A1 inh = inhibitors of the anti-apoptotic protein A1, read as caspase activation | MEF A1-2A-BIM cells, Caspase-Glo 3/7 luminescence, 3 h; percent of clofoctol response, vehicle zero | AID 2462 | actives 0.066% (n = 330,000) | caspase activation, % (concentration not given with the values);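 active = over half of replicate activation scores above 10%, or exactly half above 10 with the replicate mean above 10; inconclusive = replicate mean below 10 yet half the replicates above 10; inactive = over half of replicates below 10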
procasp3 activ = procaspase-3 (human) activation; P42574; AID 463141; recombinant procaspase-3 D3A, Ac-DEVD-pNA absorbance 405 nm; actives 0.11% (n = 330,000); activation, % at 8.5 µM;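 active = activation above the mean of all tested compounds plus 3 SD, cut at about 21% in these data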;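 also: 0% = DMSO alone and 100% = DMSO wells spiked with extra 5 µM PC-3 D3A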
Target sequence (P42574 whole entry D9A/D28A/D175A): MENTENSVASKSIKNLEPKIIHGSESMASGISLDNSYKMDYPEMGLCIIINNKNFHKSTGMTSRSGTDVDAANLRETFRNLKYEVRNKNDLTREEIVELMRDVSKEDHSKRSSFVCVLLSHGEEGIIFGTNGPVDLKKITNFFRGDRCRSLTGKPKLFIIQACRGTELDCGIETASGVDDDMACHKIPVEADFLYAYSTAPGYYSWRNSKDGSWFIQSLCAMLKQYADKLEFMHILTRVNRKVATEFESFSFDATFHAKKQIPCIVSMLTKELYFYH
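Assay system: Procaspase-3 D3A mutant, all three cleavage aspartates alanine. Buffer or medium: Zinc-free HEPES saline buffer with Triton X-100. Times: 1 h compound preincubation, 2 h substrate hydrolysis at 25 °C. Measured by: 405 nm absorbance of p-nitroaniline, reads at 0 and 120 min. Read-out basis: percent activation relative to control range. Replicates: singlicate.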
proCasp7 act = counter-screen for procaspase-3 activators: activators of human procaspase-7; P55210; recombinant procaspase-7, Ac-DEVD-pNA absorbance 405 nm; D23A/D198A/D206A triple mutant, cannot self-cleave; scale: DMSO 0, 5 µM enzyme 100; activation, % at 8.5 µM; actives 0.093% (n = 330,000);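 active = percent activation above the screen-wide mean plus 3 SD, cut at about 25% in these data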
Target sequence (P55210 whole entry D23A/D198A/D206A): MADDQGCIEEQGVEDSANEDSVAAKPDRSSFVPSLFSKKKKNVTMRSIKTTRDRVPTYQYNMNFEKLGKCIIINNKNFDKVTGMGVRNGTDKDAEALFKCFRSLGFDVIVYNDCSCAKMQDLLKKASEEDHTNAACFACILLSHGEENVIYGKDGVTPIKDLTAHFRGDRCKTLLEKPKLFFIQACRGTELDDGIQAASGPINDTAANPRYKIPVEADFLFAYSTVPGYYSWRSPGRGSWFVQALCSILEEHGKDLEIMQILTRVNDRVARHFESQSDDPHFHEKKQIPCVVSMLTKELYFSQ
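Assay system: Uncleavable procaspase-7 mutant enzyme; Input: 2 µM procaspase-7 mutant as dispensed; Also added: DEVD-pNA substrate; Medium: Zinc-free HEPES pH 7.4 with 300 mM NaCl, 0.01% Triton X-100; Timing: 1 h compound preincubation, 2 h substrate cleavage, 25 °C; Measured by: Epi-absorbance of released pNA at 405 nm, two timepoints.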
MsrA inh = bovine MsrA inhibition | purified bovine MsrA, absorbance read-out | inhibition, % at 15.5 µM | actives 0.75% (n = 360,000) | AID 651718; in the data active = inhibition above about 4.5%;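 also: 0% = vehicle wells with enzyme and 100% = reference inhibitor wells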
bovine MsrA act = activators of bovine methionine sulfoxide reductase A. purified bovine MsrA, absorbance read-out. activation, % at 10.6 µM. actives 0.3% (n = 360,000); in the data active = activation above about 7.5%;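 also: 0% = vehicle and 100% = reference activator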
procasp7 triplic = activates human procaspase-7, counter-screen for procaspase-3 activators; recombinant procaspase-7, Ac-DEVD-pNA absorbance; asp23/198/206-to-Ala mutant, cannot self-cleave; activation, % at 8.5 µM; shares compounds with procasp3 activ; AID 488941; 210 tested, under 10 active;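 active = mean activation above a set limit taken from an earlier procaspase-7 screen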;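 also: 0% = DMSO wells and 100% = DMSO plus 5 µM procaspase-7 enzyme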
proCasp3 confirm = confirmation of human procaspase-3 activators; actives 10% (n = 210); recombinant PC-3 D3A, Ac-DEVD-pNA absorbance 405 nm; 100% is higher-enzyme control; activation, % at 8.5 µM; shares compounds with procasp3 activ;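 active = mean activation above a set limit carried over from the earlier primary screen, cut at about 22% in these data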
* = called active by the depositor.

O=C(Nc1ccccc1)c1cc(C2CCCCN2S(=O)(=O)c2ccccc2)on1 (configuration not stated) was read as MsrA inh 0 and bovine MsrA act -1.
Screening O=C(CCN1C(=O)/C(=C\C=C\c2ccccc2)SC1=S)Nc1ccc(C(=O)O)cc1 returned A1 inh 2, procasp3 activ -5, proCasp7 act -10, MsrA inh 0 and bovine MsrA act -4.
Screening COc1ccc2oc(C(=O)NCC(c3ccco3)N(C)C)c(C)c2c1 (configuration not stated) returned A1 inh 0, procasp3 activ -11, proCasp7 act -2, MsrA inh 0 and bovine MsrA act -2.
Screening O=C(O)CC(Sc1ccc(Cl)cc1)C(=O)Nc1ccccc1 (configuration not stated) returned MsrA inh 0.
`Cc1ccc2nc(SCC(=O)Nc3cccc(F)c3)nc(=O)n2c1` gave A1 inh 0, procasp3 activ 5, proCasp7 act 1, MsrA inh 5.1* and bovine MsrA act -4.
`CCCCn1c(N)c(N(CC)C(=O)c2cccc(S(=O)(=O)N3CCN(C)CC3)c2)c(=O)[nH]c1=O` gave A1 inh 0, procasp3 activ 24*, proCasp7 act 6, MsrA inh 0, bovine MsrA act -2, procasp7 triplic 4 and proCasp3 confirm 7.
For C=CCN1C(=O)c2[nH]nc(-c3ccccc3)c2C1c1ccc(C)cc1 (configuration not stated) the results were MsrA inh 2.
Screening O=C(CN1C(=O)/C(=C\c2ccccc2Br)Oc2ccccc21)NCCCN1CCOCC1 returned A1 inh 1, procasp3 activ 32*, proCasp7 act 25, MsrA inh 0, bovine MsrA act 0, procasp7 triplic -18 and proCasp3 confirm -13.
For Cc1cc2n(n1)C(c1ccccc1)Nc1ccccc1-2 (configuration not stated) the results were A1 inh 0, procasp3 activ -9, proCasp7 act -2, MsrA inh 2 and bovine MsrA act -7.
Screening CC(=O)Oc1ccc(-c2cc3c(OC(C)=O)cc(OC(C)=O)cc3oc2=O)cc1 returned A1 inh -3, procasp3 activ 52*, proCasp7 act 9, MsrA inh 2, bovine MsrA act -2, procasp7 triplic -21 and proCasp3 confirm -14.
`CCC(=O)Nc1c(S(=O)(=O)c2ccc(C)cc2)c2nc3ccccc3nc2n1C(C)c1ccccc1` (configuration not stated) gave A1 inh -1, procasp3 activ 26*, proCasp7 act 6, MsrA inh 0, bovine MsrA act 2, procasp7 triplic -22 and proCasp3 confirm -14.
For O=C(O)C(Cc1ccccc1)N1C(=O)C2C3CCC(C3)C2C1=O (configuration not stated) the results were MsrA inh 0 and bovine MsrA act -14.
O=S(=O)(NC1CC1)c1ccc(S(=O)(=O)N2CCN3CCCC3C2)cc1 (configuration not stated) was read as A1 inh 1, procasp3 activ -1, proCasp7 act -3, MsrA inh 0 and bovine MsrA act -2.
For CC(=O)OC[C@]12CC[C@H]3[C@@](C)(CC[C@H]4C(C)(C)CCC[C@]34C)[C@@H]1C[C@H](C1=CC(=O)O[C@H]1OC(C)=O)O2 the results were A1 inh 62*, procasp3 activ -11 and proCasp7 act -13.
`Cc1ccc(NC(=O)N2CC(C)OC(C)C2)cc1[N+](=O)[O-]` (configuration not stated) gave MsrA inh 0.
`COc1ccc(CN(C)C(=O)c2ccc(NS(=O)(=O)c3ccc4[nH]c(=O)[nH]c4c3)cc2)c(OC)c1OC` gave A1 inh 1, procasp3 activ 3, proCasp7 act 3, MsrA inh 2 and bovine MsrA act -1.
`CC(C)(C)n1nnnc1C(c1cccnc1)N1CCN(c2cccc(C(F)(F)F)c2)CC1` (configuration not stated) gave A1 inh -1, procasp3 activ 4, proCasp7 act 6, MsrA inh -1 and bovine MsrA act 0.
`COCCn1c(=NC(=O)c2cc(-c3cccs3)nc3ccccc23)sc2cc(S(N)(=O)=O)ccc21` gave A1 inh 0, procasp3 activ 44*, proCasp7 act 9, MsrA inh 2, bovine MsrA act -6, procasp7 triplic 0 and proCasp3 confirm -3.
Screening O=C1c2cccc(O)c2C(=O)c2c(O)cccc21 returned A1 inh -1, procasp3 activ -1 and proCasp7 act 2.
`O=C(/C=C1\NC2(CCCC2)Cc2ccccc21)C(=O)N/N=C/c1ccccc1O` gave A1 inh 0, procasp3 activ 24*, proCasp7 act 0, MsrA inh 2, bovine MsrA act -3, procasp7 triplic 24 and proCasp3 confirm 32*.
`CCOC(=O)c1cc(C(=O)OCC)c(=O)[nH]c1C` gave A1 inh 0, procasp3 activ 9, proCasp7 act 2, MsrA inh 1 and bovine MsrA act -6.
`CC(C)(C)OC(=O)N1CCC(NC(=O)c2[nH]c(C(F)(F)F)nc2-c2ccccc2)CC1` gave MsrA inh 0 and bovine MsrA act -2.
C=CCn1c(=NC(=O)c2cc(-c3cccs3)nc3ccccc23)sc2cc(S(N)(=O)=O)ccc21 was read as A1 inh -1, procasp3 activ 78*, proCasp7 act 14, MsrA inh 3, bovine MsrA act 0, procasp7 triplic 15 and proCasp3 confirm 20.
For COCCNc1ncnc2c1cnn2Cc1ccccc1Cl the results were A1 inh 1, procasp3 activ 23*, proCasp7 act 1, MsrA inh 1, bovine MsrA act -7, procasp7 triplic 2 and proCasp3 confirm 1.
For O=Cc1ccc(-c2ccc([N+](=O)[O-])cc2Cl)o1 the results were MsrA inh 5.5* and bovine MsrA act 3.
For Cn1c(N)nc2nc(CCc3ccccc3)c(=O)[nH]c2c1=O the results were A1 inh 0, procasp3 activ 22*, proCasp7 act 6, MsrA inh 0, bovine MsrA act -4, procasp7 triplic -22 and proCasp3 confirm -14.
`Cc1ccc(-c2cn(S(=O)(=O)c3cccc4nsnc34)nc2N)cc1` gave A1 inh 1, procasp3 activ 23*, proCasp7 act -2, MsrA inh 0, bovine MsrA act -9, procasp7 triplic 2 and proCasp3 confirm 1.
`CCN(CC)S(=O)(=O)c1ccc2c(c1)c(=O)c(C(=O)N1CCOCC1)cn2C` gave A1 inh 0, procasp3 activ 46*, proCasp7 act 7, MsrA inh 3, bovine MsrA act -1, procasp7 triplic 3 and proCasp3 confirm 1.
